NR1D1 modulator – modulators of Rev-erb alpha DNA binding, primary screen, biochemical, FITC-DNA, fluorescence polarization, uHTS | Nuclear receptor subfamily 1 group D member 1 (Homo sapiens), P20393 | Rev-erbα–FITC-DNA binding, 90 min | activity, % at 10 µM | 0.79% of 370,000 active;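 active = activity above about 14%, limit read from the data; passing the limit was not always enough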;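 also: 0% = DMSO wells with 35 nM protein and 100% = DMSO wells with 750 nM protein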
PG9 binder – binders of HIV-1 gp120 antibody PG9, primary screen, biochemical, TR-FRET; HIV-1 gp120 / PG9 antibody interaction; AID 624416, 2012; TR-FRET gp120-PG9 antibody binding; inhibition, % at 6.7 µM; 0.43% of 360,000 active; in the data active = inhibition above about 8.5%
NR2E3 ag-1 – inhibitors of NR2E3-RetCOR corepressor binding, primary screen, NR2E3 agonist project, biochemical, TR-FRET, GST-NR2E3, biotin-RetCOR; Photoreceptor-specific nuclear receptor (Homo sapiens), Q9Y5X4; 1536-well; inhibition of corepressor binding, % at 4.78 µM; 0.12% of 320,000 active;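 active = percent inhibition above the cutoff of mean plus 3 SD of all tested compounds, set per screening campaign, cut at about 20% in these data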;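 also: 0% = DMSO wells and 100% = biotin wells as full block of FRET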
Target sequence (Q9Y5X4 whole entry, looked up): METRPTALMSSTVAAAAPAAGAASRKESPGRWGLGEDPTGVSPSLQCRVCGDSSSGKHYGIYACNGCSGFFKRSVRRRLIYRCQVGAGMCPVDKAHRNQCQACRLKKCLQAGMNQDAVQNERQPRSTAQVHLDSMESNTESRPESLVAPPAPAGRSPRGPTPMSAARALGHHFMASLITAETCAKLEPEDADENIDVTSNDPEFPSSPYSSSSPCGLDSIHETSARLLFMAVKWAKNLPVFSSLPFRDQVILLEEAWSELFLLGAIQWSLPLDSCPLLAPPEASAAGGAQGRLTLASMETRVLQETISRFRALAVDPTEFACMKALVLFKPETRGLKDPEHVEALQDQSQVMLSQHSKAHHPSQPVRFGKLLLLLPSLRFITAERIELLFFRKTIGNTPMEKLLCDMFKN
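Format: 1536-well format; test system: GST-NR2E3 and biotin-RetCOR proteins; read-out basis: percent inhibition of TR-FRET ratio; timing: 5 h incubation at 4 °C; detection: time-resolved FRET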
NR2E3 ag-2 – NR2E3 agonists in two-hybrid cells, primary screen, cell-based, luminescence, CHO-S, Gal4-NCOR/VP16-NR2E3. inhibition of corepressor binding, % at 3.98 µM. 0.35% of 360,000 active. luciferase. Photoreceptor-specific nuclear receptor (Homo sapiens), Q9Y5X4. AID 602229, 2012;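 active = inhibition above the mean of all tested compounds plus 3 SD, cut at about 70% in these data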;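 also: 0% = DMSO with NR2E3 transfected cells and 100% = cells lacking NR2E3 construct; higher means lower luciferase signal from less NR2E3 corepressor binding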
NR1D1 mod conf – modulators of Rev-erb alpha DNA binding, confirmation, biochemical, FITC-DNA, fluorescence polarization, single point; shares compounds with NR1D1 modulator; 90 min; activation, % at 25 µM; 61% of 3,000 active; AID 1259319, 2017;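 active = activation at or above a set limit, or at least 3 SD above the negative control mean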;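 also: 0% = 35 nM protein with DMSO and 100% = 750 nM protein high control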
RORg DNA counter – modulation of RORgamma DNA binding, dose response, counter-screen for Rev-erb alpha modulator project, biochemical, fluorescence polarization, FITC-DNA; IC50, µM; shares compounds with NR1D1 modulator; 8% of 910 active; purified RORgamma protein-FITC-DNA binding;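 active = Compounds whose fitted half-maximal concentration for disrupting protein-DNA binding is below 10 micromolar; the record names Rev-erb in its text, so the target is in doubt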
* hit, by the source's call. A selection: hits, their analogues and other compounds. The true share with any hit is near 1.4%.

Screening COc1cc(N2N=C(c3ccccc3)CC2c2ccccc2)c(C=O)cc1C=O (centres undefined) returned NR1D1 modulator 107.0*, PG9 binder 1.0, NR2E3 ag-1 3.7, NR2E3 ag-2 4.3, NR1D1 mod conf 74.9* and RORg DNA counter >40.
Screening Cc1cc(NC(=O)CSc2nc3ccccc3cc2C#N)no1 returned NR1D1 modulator 27.4*, PG9 binder -9.7, NR2E3 ag-1 2.8, NR2E3 ag-2 -52.3 and NR1D1 mod conf 17.5*.
For O=c1ccc2cc(S(=O)(=O)N3CCN(c4ccccc4F)CC3)ccc2[nH]1 the results were NR1D1 modulator -2.1, PG9 binder 0.4, NR2E3 ag-1 1.1 and NR2E3 ag-2 22.6.
For CCOc1ccc(C2C(C#N)=C(C)NC3=C2C(=O)c2ccccc23)cc1 (centres undefined) the results were NR1D1 modulator 2.1, PG9 binder -3.5, NR2E3 ag-1 -10.0 and NR2E3 ag-2 -11.6.
Cc1cccc(Oc2nc(-c3ccccn3)nc3ccccc23)c1 was read as NR1D1 modulator 4.3, PG9 binder -2.3, NR2E3 ag-1 0.5 and NR2E3 ag-2 -36.8.
`COCCN(C(=O)COc1ccc(Cl)cc1)c1nnc(-c2cccnc2)s1` gave NR1D1 modulator 24.2*, PG9 binder -0.2, NR2E3 ag-1 3.5, NR2E3 ag-2 11.2 and NR1D1 mod conf 15.7.
`COc1ccc(C(=O)Nc2nnc(-c3ccc(F)cc3)s2)c(OC)c1` gave NR1D1 modulator 24.7*, PG9 binder -0.1, NR2E3 ag-2 -19.9 and NR1D1 mod conf -11.8.
`COc1ccc(OCC(=O)Nc2cccc(-c3nc4ccccc4o3)c2)cc1` gave NR1D1 modulator 26.4*, PG9 binder 5.7, NR2E3 ag-1 -0.6, NR2E3 ag-2 -127.6 and NR1D1 mod conf 15.8.
`Cn1c(SCC(=O)NCC2CCCO2)ncc(C(=O)Nc2ccc(Cl)cc2)c1=O` (centres undefined) gave NR1D1 modulator 24.0*, PG9 binder -2.9, NR2E3 ag-1 0.5, NR2E3 ag-2 -34.8 and NR1D1 mod conf 2.4.
`Nc1ccc2c3c(cccc13)C(=O)N(c1ccccc1)C2=O` gave NR1D1 modulator 91.7*, PG9 binder -4.7, NR2E3 ag-2 -50.4, NR1D1 mod conf 80.1* and RORg DNA counter >40.
For CCCCCn1c(=O)[nH]c2cc(C(=O)NCCN3C(C)CCCC3C)ccc2c1=O (centres undefined) the results were NR1D1 modulator 0.2, PG9 binder 0.8, NR2E3 ag-1 0.1 and NR2E3 ag-2 5.7.
For CCCCN(C)C1=CC2=CC(=C(C#N)C#N)CCC2CC1 (centres undefined) the results were NR1D1 modulator 69.4*, PG9 binder -10.2, NR2E3 ag-1 0.8, NR2E3 ag-2 -41.7, NR1D1 mod conf 34.2* and RORg DNA counter >40.
`Cc1cc(O)ccc1NC(=O)c1ccccc1` gave NR1D1 modulator -4.7, PG9 binder 0.0, NR2E3 ag-1 1.2 and NR2E3 ag-2 2.6.
CC(=O)NC(NC(=S)Nc1ccc(N=Nc2ccccc2C)cc1C)C(Cl)(Cl)Cl (centres undefined) was read as NR1D1 modulator 3.4, PG9 binder -0.4, NR2E3 ag-1 5.6 and NR2E3 ag-2 -46.4.
`O=C(CSc1ccc(-c2ccncc2)nn1)c1ccc(Cl)cc1` gave NR1D1 modulator -28.4, PG9 binder -2.5, NR2E3 ag-1 0.9 and NR2E3 ag-2 -5.2.
Screening O=C(Cn1c(=O)c(=O)n(Cc2ccccc2)c2ccc(Cl)cc21)Nc1ccc(F)cc1F returned NR1D1 modulator 28.6*, PG9 binder -1.9, NR2E3 ag-1 1.2, NR2E3 ag-2 1.5 and NR1D1 mod conf 11.6.
For CCOC(=O)c1cc(-c2ccccc2)sc1NC(=O)C(C)C the results were NR1D1 modulator -3.7, PG9 binder 1.4, NR2E3 ag-1 -1.5 and NR2E3 ag-2 -5.4.
For Cn1ncc(SCc2ccccc2)c(Cl)c1=O the results were NR1D1 modulator -0.1, PG9 binder -2.6, NR2E3 ag-1 0.4 and NR2E3 ag-2 -6.9.
Screening O=C1c2cccc3c(N4CCCCC4)ccc(c23)C(=O)N1c1ccccc1O returned NR1D1 modulator 27.1*, PG9 binder 0.9, NR2E3 ag-1 4.2, NR2E3 ag-2 5.0, NR1D1 mod conf 32.9* and RORg DNA counter >40.
O=C(c1ccc(C#CC2(O)CCCCC2)cc1)N1CCOCC1 was read as NR1D1 modulator 5.8, PG9 binder -3.0, NR2E3 ag-1 1.5 and NR2E3 ag-2 -8.9.
For CCOc1ccccc1NC(=O)CSC1=C(C#N)C(c2ccco2)C(C(=O)Nc2nc3ccccc3s2)=C(C)N1 (centres undefined) the results were NR1D1 modulator 66.1*, PG9 binder 1.1, NR2E3 ag-1 1.1, NR2E3 ag-2 -26.2, NR1D1 mod conf 54.3* and RORg DNA counter >40.
For COC(=O)c1ccc(NC(=O)N2CCCC(C(=O)c3ccccc3OC)C2)cc1 (centres undefined) the results were NR1D1 modulator 5.8, PG9 binder -2.7, NR2E3 ag-1 2.0 and NR2E3 ag-2 -8.2.
For CNC(=S)N(Cc1ccc(OC)cc1)Cc1cc2cc(C)ccc2[nH]c1=O the results were NR1D1 modulator 40.5*, PG9 binder 0.2, NR2E3 ag-1 -1.2, NR2E3 ag-2 -26.9 and NR1D1 mod conf 24.9*.
Screening C=CCSc1nc(N)c(C#N)c(-c2ccccc2)c1C#N returned NR1D1 modulator 49.9*, PG9 binder 3.9, NR2E3 ag-1 4.6, NR2E3 ag-2 -25.6, NR1D1 mod conf 32.1* and RORg DNA counter >40.
`CCCCN(C)S(=O)(=O)c1ccc(C(=O)N=c2sc3cc(NC(C)=O)ccc3n2C)cc1` gave NR1D1 modulator 42.0*, PG9 binder 3.1, NR2E3 ag-1 -1.1, NR2E3 ag-2 -0.1 and NR1D1 mod conf 14.0.
CC(C)N(C)c1ncnc2c1ncn2[C@H]1CN(Cc2ccncc2)C[C@@H](CO)O1 was read as NR1D1 modulator -4.1, PG9 binder -0.9 and NR2E3 ag-2 -19.2.
Screening COc1ccc2c(COC(=O)c3ccc(C)c(S(=O)(=O)N4CCOCC4)c3)cc(=O)oc2c1 returned NR1D1 modulator 20.5*, PG9 binder -0.9, NR2E3 ag-2 -9.7 and NR1D1 mod conf 25.9*.
For CCc1nc2sc3c(c2c(=S)[nH]1)CC(C)(C)OC3 the results were NR1D1 modulator -3.1, PG9 binder 5.2 and NR2E3 ag-2 -18.8.
COc1ccccc1NC(=O)c1oc2ccccc2c1NC(=O)c1cc(OC)c(OC)c(OC)c1 was read as NR1D1 modulator 100.0*, PG9 binder 0.3, NR2E3 ag-1 -0.2, NR2E3 ag-2 -19.2, NR1D1 mod conf 69.3* and RORg DNA counter >40.

Screening data deposited in PubChem BioAssay by several laboratories.
